# Assay outcomes (PubChem)
# The full list was thinned out, with hits kept by preference.
# bCat KO growth: beta-catenin-lacking colon tumor cell growth suppression | viability, % at 10 µM | HCT116 beta-catenin knockout viability, CellTiter-Glo, 60 h; stronger effect = lower value | 140,000 compounds, 1.5% hits;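 active = viability at or under a set limit, the compound median less 4 SD, cut at about 6% in these data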
# Lung fibro prol: blocks proliferation of human lung fibroblasts. LL 47 human lung fibroblast viability, ATP luminescence; stronger effect = lower value. viability, % at 10 µM. 85,000 compounds, 1.1% hits;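 active = viability at or below 50% in the single dose screen; inactive = viability above 50%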;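 note: compound exposure lasted 72 h before the ATP readout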
#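 Test system: LL 47 human lung fibroblasts / Incubation: 72 h compound exposure at 37 °C after overnight plating / Technique: luminescent ATP detection, CellTiter-Glo / Compound dosing: 0.1% DMSO in all compound wells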
# HUVEC prolif 384: inhibitors of human endothelial cell proliferation | HUVEC proliferation, CellTiter-Glo luminescence, 72 h; stronger effect = lower value | 86,000 compounds, 1.1% hits | viability, % at 10 µM (by protocol);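 active = viability at or below 30%; inactive = viability above 30%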
# H69AR growth 86K: growth inhibitors of human H69AR lung tumor cells; 85,000 compounds, 6% hits; AID 598; viability, % at 10 µM; H69AR lung tumor viability, ATP luminescence, 72 h; stronger effect = lower value;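 active = viability at or below 40%; inactive = viability above 40%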;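 note: multidrug resistant small cell line overexpressing MRP-1 efflux transporter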
# PTEN del growth: suppresses growth of cells with PTEN deletion; AID 827; HCT116 PTEN-null viability, CellTiter-Glo, 60 h; stronger effect = lower value; viability, % at 10 µM; 140,000 compounds, 1.2% hits;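 active = viability at or below a set limit, 4 SD under the median of all tested compounds, cut at about 3.7% in these data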;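 note: PTEN knockout HCT116 line with beta catenin targeted HCT116 as companion control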
# A number is an active result; n = inactive; x = no result given.
SMILES,bCat KO growth,Lung fibro prol,HUVEC prolif 384,H69AR growth 86K,PTEN del growth
O=C(CC(c1cccs1)S(=O)(=O)c1ccccc1)c1ccc(F)cc1 (configuration not stated),n,x,x,x,n
Cc1nn(-c2ccccn2)c2c1-c1nc(N)ncc1CC2,n,n,n,n,n
COCCNC(=O)c1ccc2c(c1)NC(=O)CS2,n,n,n,n,n
COc1cccc(C(=O)Nc2nc3ccccc3[nH]2)c1,n,n,n,32,n
CN1CC2=Cc3ccccc3OC23Oc2ccccc2C=C3C1,n,n,n,21,n
O=c1[nH]c2cc3c(cc2cc1C(c1nnnn1C1CCCCC1)N1CCSCC1)OCCO3 (configuration not stated),n,27.9,n,2.0,n
Cc1nonc1NC(=O)CSc1nc(C2CCCCC2)nc2ccccc12,n,n,n,14.7,n
COc1cccc(C(=O)Nc2ccc3nc(N4CCOCC4)cc(C)c3c2)c1,n,n,n,n,n
Cc1nn2c(COc3ccc(NC(=O)c4ccccc4Cl)cc3)nnc2c2ccccc12,n,x,x,x,n
COc1ccccc1N(CC(=O)NC(C)(C)C)S(=O)(=O)c1cccs1,n,x,x,x,n
CCOC(=O)c1c(C)c(C(=O)N2CCc3ccccc3C2)c(C)n1CC,n,n,n,16,n
Cc1nn(CC(O)CN2c3ccccc3Sc3ccccc32)c(C)c1Br (configuration not stated),n,n,n,27,n
CCOC(=O)N1CCN(C(=O)C(C)N(c2ccc(Oc3ccccc3)cc2)S(C)(=O)=O)CC1 (configuration not stated),n,x,n,34,n
Cc1sc2nc(CN3CCOCC3)nc(NCCc3ccccc3)c2c1C,n,n,n,30,n
CCOC(=O)C1=C(C)Nc2ncnn2C1/C=C/c1ccccc1 (configuration not stated),n,n,n,23,n
c1ccc(Cn2nnc3c(N4CCOCC4)ncnc32)cc1,n,x,x,x,n
COc1ccc(/C=C2\CN(Cc3ccccc3)C/C(=C\c3ccc(OC)cc3OC)C2=O)c(OC)c1,4.8,x,x,x,2.7
OC(CN1CCN(c2ccccn2)CC1)Cn1c2ccc(Cl)cc2c2cc(Cl)ccc21 (configuration not stated),n,n,n,1.3,n
CCOc1ccc(-c2nc(N)ncc2Oc2cccc(OC)c2)c(O)c1,n,n,n,13.7,n
Cc1cc(NC(=O)CN2CCN(Cc3ccccc3)CC2)nc2c1c(=O)oc1ccccc12,x,n,n,22.0,x
O=C(COC(=O)CCS(=O)(=O)c1ccc(Cl)cc1)NCCc1ccccc1,n,x,x,x,n
Cc1ccc(C(=O)N/C(=C\c2cccs2)C(=O)NCCCn2ccnc2)cc1C,n,x,x,x,n
Cc1ccc(/C=N\NC(=O)c2cc([N+](=O)[O-])cc([N+](=O)[O-])c2)o1,n,x,x,x,n
COc1ccc(/C=C2\CN(Cc3ccccc3)C/C(=C\c3ccc(OC)cc3)C2=O)cc1,1.7,x,x,x,1.6
CCOc1cnn(-c2cc(Oc3ccc(C)cc3)ncn2)c(=O)c1Cl,n,x,x,x,n
SMILES,bCat KO growth,Lung fibro prol,HUVEC prolif 384,H69AR growth 86K,PTEN del growth
O=C(CNC(=O)c1ccc(Br)o1)Nc1cccc(-c2cnc3ccccc3n2)c1,n,n,n,25,n
COc1cccc2cc(C(=O)NCc3ccco3)c(=O)oc12,n,x,x,x,n
N#C/C(=C(\O)Cc1ccccc1)c1nc2ccccc2[nH]1,n,n,n,14.9,n
O=S(=O)(NC1CC1)c1ccc(S(=O)(=O)N2CCN3CCCC3C2)cc1 (configuration not stated),n,n,n,n,n
O=C(N/N=C/c1ccc(Br)s1)c1ccccc1[N+](=O)[O-],n,x,x,x,n
c1ccc(-c2nc(N3CCN(c4ccccc4)CC3)nc(-n3ccnc3)n2)cc1,n,n,n,n,n
CC(C)[C@H](NC(=O)OC(C)(C)C)c1nnc(S(=O)(=O)Cc2c(F)cccc2Cl)o1,x,2.6,n,0.9,x
CC(C)c1ccc(N=c2c([N+](=O)[O-])nn(-c3ccc4c(c3)OCCO4)n2O)cc1,n,x,x,x,n
COc1cc(/C=C(\NC(C)=O)C(=O)Nc2cccc(O)c2)ccc1OC(C)=O,n,x,x,x,n
O=C(CNC(=O)c1ccc(S(=O)(=O)N2CCCC2)cc1)N/N=C/c1c(Cl)cccc1Cl,n,x,x,x,n
CCc1c(C)nc2cc(-c3ccc(OC)c(OC)c3)nn2c1N1CCC(C)CC1,n,n,n,n,n
CC1CCN(S(=O)(=O)c2ccc(NC(=O)CN3CCOCC3)cc2)CC1,n,n,n,n,n
Cc1ccc(C(c2nnnn2Cc2ccccc2)N2CCN(Cc3ccccc3)CC2)cc1 (configuration not stated),n,n,n,n,n
CCOC(=O)C1=C(NC(=O)c2ccc(Br)o2)Nc2ccccc2N=C1,n,n,n,31,n
O=C(Nc1ccc(Cl)cn1)c1cc2ccccc2o1,n,n,n,n,n
COc1ccc2c(c1)C1CC(C)(NC(=O)C1S(=O)(=O)c1ccc(F)cc1)O2 (configuration not stated),n,x,x,x,n
COCc1nnc(NC(=O)c2ccc(S(=O)(=O)N(C)C3CCCCC3)cc2)o1,n,n,n,24.7,n
CCOc1cc2[nH]c(=O)n(CCCCCC(=O)NCc3ccco3)c(=O)c2cc1OCC,n,n,n,n,n
CC(C)c1ccc(/C=C(\c2nc3ccccc3[nH]2)S(=O)(=O)c2ccccc2)cc1,1.8,x,x,x,1.9
Cc1sc2nc(SCC(=O)NCc3ccco3)n(Cc3ccccc3)c(=O)c2c1C,n,n,30,3.1,n
CCCCNC(=S)N/N=C/c1ccc(OCC(=O)Nc2c(C)cc(C)cc2C)c(OC)c1,n,x,x,x,n
CCOC(=O)C1C(=O)C=C(c2ccc(Br)cc2)CC1c1ccco1 (configuration not stated),n,n,n,28,n
Cc1cc(NCCCn2ccnc2)n2nc(-c3ccc(F)cc3)cc2n1,n,n,n,n,n
COc1ccc(-c2cc(C(=O)Nc3nc4ccccc4s3)c3ccccc3n2)cc1OC,n,x,x,x,n
N#Cc1ccccc1Cn1cc(/C=C/[N+](=O)[O-])c2ccccc21,2.1,x,x,x,1.4
SMILES,bCat KO growth,Lung fibro prol,HUVEC prolif 384,H69AR growth 86K,PTEN del growth
COc1ccc(NC(=O)c2cc(-c3ccc(C)o3)nc3ccccc23)cc1OC,n,n,n,35,n
COc1cc(C2C3=C(CC(C)(C)CC3=O)OC(N)=C2[N+](=O)[O-])ccc1O (configuration not stated),n,x,x,x,n
[S-]C(=Nc1ccc(Cl)cc1)N[n+]1ccccc1,n,x,x,x,n
CCC(C)NC(=O)c1ccccc1NC(=O)COc1ccc(OC)cc1 (configuration not stated),n,n,n,32,n
COCCN1C(=O)c2oc3ccccc3c(=O)c2C1c1ccc(OC)c(OC)c1 (configuration not stated),0.1,n,n,n,0.2
CC(=O)C(=Nc1ccc(Cl)cc1Cl)NNc1cccc(Cl)c1,n,n,n,n,n
COc1cccc(N(C(=O)c2ccco2)c2nc(-c3sc(NC(=O)c4ccco4)nc3C)cs2)c1,3.8,x,x,x,n
Cc1ccc(Cl)cc1NC1=C/C(=N\S(=O)(=O)c2cccs2)c2ccccc2C1=O,1.6,x,x,x,1.1
Cc1coc2c(C)c3oc(=O)c4c(c3cc12)CCCC4,x,n,n,21,x
COc1ccc(NC(=O)c2ccccc2NC(=O)COc2ccccc2)cc1,n,n,n,n,n
O=C(CNCCC1=CCCCC1)Nc1ccccc1N1CCCCC1,n,n,n,n,n
Cc1ccc(C(=O)c2cc(C)sc2NC(=O)CN2CCN(C(=O)c3ccco3)CC2)cc1,n,n,n,28,n
COc1cc(/C=N\n2cnnc2)ccc1OCC(=O)Nc1ccc(C)cc1,n,n,n,n,n
